A short description of data set [1]: Inhibition of ConA-induced proliferation of BALB/c mouse splenocyte at 10 uM incubated for 48 hrs by CCK-8 assay relative to control. The format is functional. Summed up:
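Male BALB/c mouse splenocytes (6–8 weeks; red cells lysed with 0.84% NH4Cl), 5 × 10^5 cells/well in RPMI-1640 with 10% FBS and pen/strep, were stimulated with 5 μg/mL Con A with or without 10 μM compound for 48 h at 37 °C, 5% CO2. CCK-8 was added for 3 h and OD450 read. Inhibition was calculated against Con A-only wells; means ± SEM, ≥3 independent experiments.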
A general note: Tetrazolium assays rely on reduction of a dye to a coloured formazan, in cell work by metabolically active cells.

Data set [2] is described as follows: Inhibition of ConA-induced IL-4 secretion in BALB/c mouse splenocyte at 10 uM incubated for 48 hrs by ELISA relative to control. It is filed as functional. The gist of the method:
(§1)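 Male BALB/c splenocytes, 5 × 10^5 cells/well, were treated with Con A (5 μg/mL) plus compound at 5 or 10 μM for 48 h at 37 °C, 5% CO2. Plates were spun at 4 °C, 1500 rpm, 5 min. Cell-free supernatant IFN-γ or IL-4 was measured by capture-antibody ELISA. Inhibition was calculated against Con A-only wells; means ± SEM, ≥3 independent experiments.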
On the technique in general: In an ELISA, binding on a coated surface is turned into a signal by an enzyme label.

A short description of data set [3]: Inhibition of ConA-induced IFN-gamma secretion in BALB/c mouse splenocyte at 10 uM incubated for 48 hrs by ELISA relative to control. The format is functional. Summed up: as §1
The nature of data set [4]: Cytotoxicity against human Jurkat cells assessed as reduction in cell viability incubated for 48 hrs by CCK-8 assay. It is filed as toxicity, cell-based. Summed up:
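Human Jurkat T-leukemia cells in RPMI-1640 with 10% FBS and pen/strep, 2.5 × 10^4 cells/well, were exposed to serially diluted compound at 37 °C for 48 h. Viability was read by CCK-8 (3 h, OD450). IC50 is the concentration reducing viability to 50%.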

A short description of data set [5]: Inhibition of ConA-induced proliferation of BALB/c mouse splenocyte incubated for 48 hrs by CCK-8 assay relative to control. The format is functional, cell-based. The gist of the method: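 IC50 was measured only for compounds giving over 50% inhibition at 10 μM. Con A (5 μg/mL)-stimulated male BALB/c splenocytes, 5 × 10^5 cells/well in RPMI-1640/10% FBS, were cultured 48 h at 37 °C, 5% CO2. Read-out was CCK-8, 3 h incubation, OD450. IC50 came from at least three independent tests.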

Data set [6] is described as follows: Inhibition of ConA-induced proliferation of BALB/c mouse splenocyte at 1 uM incubated for 48 hrs by CCK-8 assay relative to control. The format is functional. The gist of the method: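 Positive-control condition: cyclosporine A at 1 μM in the same Con A (5 μg/mL)-stimulated BALB/c splenocyte culture, 5 × 10^5 cells/well, 48 h at 37 °C, 5% CO2. Proliferation was read by CCK-8 (3 h, OD450) against Con A-only wells.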

A short description of data set [7]: Selectivity index, ratio of IC50 for cytotoxicity against human Jurkat cells to IC50 for inhibition of ConA-induced proliferation of BALB/c mouse splenocyte. The format is toxicity, cell-based. To be noted: mouse (splenocytes), ConA-stimulated mouse splenocytes, read-out: Ratio IC50. Summed up:
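Ratio of Jurkat IC50 to splenocyte IC50. Jurkat: 2.5 × 10^4 cells/well, serial dilutions, 48 h, 37 °C, CCK-8 viability. Splenocytes: BALB/c cells, 5 × 10^5/well, with 5 μg/mL Con A, 48 h, 37 °C, 5% CO2, CCK-8 read at OD450.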

Data on 21 molecules can be found in ChEMBL document CHEMBL5107945, “Synthesis and biological evaluation of bergenin derivatives as new immunosuppressants” (RSC Med Chem, 2021).

The structures appear in SMILES notation.

What is called inhibition is the drop in the measured response relative to a control, in per cent. By IC50 is commonly meant the point on the concentration scale where inhibition reaches its midpoint.

As to `CCCCCCCCCCOc1cc2c(c(OCCCCCCCCCC)c1OC)[C@@H]1O[C@H](CO)[C@@H](O)[C@H](O)[C@H]1OC2=O`, the inhibition at 10 µM in data set [1] is 15.4%.

As to `C[C@H]1C[C@H]2[C@@H]3CCC4=CC(=O)C=C[C@]4(C)[C@@]3(F)[C@@H](O)C[C@]2(C)[C@@]1(O)C(=O)CO` [BETAMETHASONE], the inhibition at 10 µM in data set [2] was 96.9%; in data set [3], 99.3%; in data set [1], 89.6%.

For the molecule `COc1c(OCc2ccccc2)cc2c(c1OCc1ccccc1)[C@@H]1O[C@@H]3CO[C@@H](c4ccccc4)O[C@H]3[C@@H](OS(=O)(=O)C(F)(F)F)[C@H]1OC2=O`, in data set [4], the IC50 at 48 h amounted to 44.2 µM. The same molecule came in with an IC50 in data set [5] of 8.05 µM. The results for the inhibition at 10 µM in data set [2], in data set [3] and in data set [1] were 63.1%, 68.6% and 75.9%, respectively.

As to `C/C=C/C[C@@H](C)[C@@H](O)[C@H]1C(=O)N[C@@H](CC)C(=O)N(C)CC(=O)N(C)[C@@H](CC(C)C)C(=O)N[C@@H](C(C)C)C(=O)N(C)[C@@H](CC(C)C)C(=O)N[C@@H](C)C(=O)N[C@H](C)C(=O)N(C)[C@@H](CC(C)C)C(=O)N(C)[C@@H](CC(C)C)C(=O)N(C)[C@@H](C(C)C)C(=O)N1C` [CYCLOSPORINE], the inhibition at 1 µM in data set [6] turned out to be 93.5%.

For `COc1c(OCc2ccccc2)cc2c(c1OCc1ccccc1)[C@@H]1O[C@@H]3CO[C@@H](c4ccccc4)O[C@H]3[C@H](O)[C@H]1OC2=O`, the selectivity ratio in data set [7] came out at 5.96. Besides, the IC50 at 48 h in data set [4] was found to be 21 µM. For the same molecule, the IC50 in data set [5] is 3.52 µM. The inhibition at 10 µM worked out at 76.9% in data set [2], 71% in data set [3] and 91.4% in data set [1].

For the molecule `COc1c(O)cc2c(c1O)[C@@H]1O[C@@H]3CO[C@@H](c4ccccc4)O[C@H]3[C@H](O)[C@H]1OC2=O`, the inhibition at 10 µM in data set [1] is -3.78%.

In the case of `COc1c(OCc2ccccc2)cc2c(c1OCc1ccccc1)[C@@H]1O[C@@H]3CO[C@@H](c4ccccc4)O[C@H]3[C@H](OS(=O)(=O)C(F)(F)F)[C@H]1OC2=O`, the inhibition at 10 µM in data set [1] is -1.62%.

Consider `COc1c(O)cc2c(c1O)[C@@H]1O[C@H](CO)[C@@H](O)[C@H](O)[C@H]1OC2=O` [BERGENIN], for which the inhibition at 10 µM in data set [2] is 18.3%; in data set [3], -6.2%; in data set [1] it was 11.7%.

Consider `CCCCCCCOc1cc2c(c(OCCCCCCC)c1OC)[C@@H]1O[C@@H]3CO[C@@H](c4ccccc4)O[C@H]3[C@H](O)[C@H]1OC2=O`, for which, in data set [1], the inhibition at 10 µM was -6.83%.

Regarding `CCCCCCOc1cc2c(c(OCCCCCC)c1OC)[C@@H]1O[C@H](CO)[C@@H](O)[C@H](O)[C@H]1OC2=O`, the IC50 at 48 h in data set [4] was determined as 5.21 µM. This molecule also yielded an IC50 in data set [5] of 8.16 µM. For the same molecule, the inhibition at 10 µM in data set [2] amounted to 61.9%; in data set [3] it was 67.4%; in data set [1], 98.1%.

Turning to `CCCCCCCCOc1cc2c(c(OCCCCCCCC)c1OC)[C@@H]1O[C@H](CO)[C@@H](O)[C@H](O)[C@H]1OC2=O`, the inhibition at 10 µM in data set [1] was -21.5%.

Take `COc1c(OCc2ccccc2)cc2c(c1OCc1ccccc1)[C@@H]1O[C@H](CO)[C@@H](O)[C@H](O)[C@H]1OC2=O`: the inhibition at 10 µM in data set [1] was -5.95%.

`CCCCCCCOc1cc2c(c(OCCCCCCC)c1OC)[C@@H]1O[C@H](CO)[C@@H](O)[C@H](O)[C@H]1OC2=O`: the IC50 at 48 h in data set [4] was 4.18 µM. The molecule further yielded an IC50 in data set [5] of 7.21 µM. The inhibition at 10 µM in data set [2] came out at 98.6%; in data set [3] it was 102%; in data set [1], 99%.

Regarding `CCCCCCCOc1cc2c(c(OCCCCCCC)c1OC)[C@@H]1O[C@H](COCc3ccccc3)[C@@H](O)[C@H](O)[C@H]1OC2=O`, the IC50 at 48 h in data set [4] was found to be 10.1 µM. In data set [5], this molecule gave an IC50 of 7.66 µM. The results for the inhibition at 10 µM in data set [2], in data set [3] and in data set [1] were 95.9%, 99.6% and 99.4%, respectively.

Take `CCCCCOc1cc2c(c(OCCCCC)c1OC)[C@@H]1O[C@H](CO)[C@@H](O)[C@H](O)[C@H]1OC2=O`: the inhibition at 10 µM in data set [1] worked out at 5.4%.

Regarding `COc1c(OCc2ccccc2)cc2c(c1OCc1ccccc1)[C@@H]1O[C@@H]3CO[C@@H](c4ccccc4)O[C@H]3[C@H](N)[C@H]1OC2=O`, the concentration for half-maximal inhibition (IC50) at 48 h in data set [4] was found to be 39.3 µM. In addition, in data set [5], half-maximal inhibition (IC50) required 8.19 µM. Besides, the inhibition at 10 µM was found to be 8.7% in data set [2], 48.4% in data set [3] and 72.6% in data set [1].

Take `COc1c(OCc2ccccc2)cc2c(c1OCc1ccccc1)[C@@H]1O[C@@H]3CO[C@@H](c4ccccc4)O[C@H]3[C@H](N=[N+]=[N-])[C@H]1OC2=O`: in data set [1], the inhibition at 10 µM is -2.26%.

Turning to `CCCCOc1cc2c(c(OCCCC)c1OC)[C@@H]1O[C@H](CO)[C@@H](O)[C@H](O)[C@H]1OC2=O`, the inhibition at 10 µM in data set [1] was -9.27%.

Regarding `COc1c(OCc2ccccc2)cc2c(c1OCc1ccccc1)[C@@H]1O[C@@H]3CO[C@@H](c4ccccc4)O[C@H]3[C@H](NS(C)(=O)=O)[C@H]1OC2=O`, the selectivity ratio in data set [7] amounted to 6. Besides, the IC50 at 48 h in data set [4] was 33.1 µM. Also, the IC50 in data set [5] stood at 5.39 µM. Besides, the inhibition at 10 µM was determined as 67.5% in data set [2], 71.1% in data set [3] and 84.9% in data set [1].

Turning to `CCCCCCCOc1cc2c(c(OCCCCCCC)c1OC)[C@@H]1O[C@H](CO)[C@@H](OCc3ccccc3)[C@H](O)[C@H]1OC2=O`, the IC50 at 48 h in data set [4] is 16.1 µM. Further, the IC50 in data set [5] was 10.6 µM. Also, the inhibition at 10 µM in data set [2] stood at 51.4%; in data set [3], 51.3%; in data set [1], 69.8%.

With `COc1c(OCc2ccccc2)cc2c(c1OCc1ccccc1)[C@@H]1O[C@@H]3CO[C@@H](c4ccccc4)O[C@H]3[C@@H](O)[C@H]1OC2=O`, in data set [1], the inhibition at 10 µM was found to be 11.2%.
